Bioassay records: PubChem, several laboratories
14-3-3 Bad inh = inhibitors of 14-3-3 zeta/Bad binding, primary screen, biochemical, TR-FRET, bovine 14-3-3 zeta. 14-3-3 protein zeta/delta (Bos taurus), P63103. TR-FRET 14-3-3zeta/Dy647-pBad peptide displacement, 1 h. inhibition, % at 21.7 µM. actives 0.71% (n = 220,000). AID 781, 2007;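 active = inhibition above about 70%, limit read from the data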
NCF1 inh = p47phox/p22phox peptide binding inhibitors, primary screen, biochemical, uHTS, NADPH oxidase regulatory subunit. actives 0.53% (n = 220,000). fluorescence polarization, 2 h. inhibition, % at 24.7 µM. AID 1274, 2008;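 active = inhibition above about 30%, limit read from the data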
KCC2 mod = KCC2 cotransporter modulators, thallium flux, primary screen, cell-based, HEK293 KCC2, FluoZin-2 fluorescence, MLSMR | Solute carrier family 12 member 5 (Homo sapiens), Q9H2X9 | KCC2 cells, thallium flux FluoZin-2 fluorescence | B-score of Tl+ flux slope (higher = more flux/activation; lower = inhibition) at 10 µM | actives 2.2% (n = 190,000);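 active = thallium flux slope and its plate-corrected score both differing from the plate sample mean at a set confidence after two filtering rounds, in either direction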;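 note: slope of fluorescence scaled to starting intensity during 10 to 20 s after thallium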
RBBP9 inhibitor = human RBBP9 inhibitors, primary screen, biochemical, fluorescence polarization, FP-Rh probe, HTS; Serine hydrolase RBBP9 (Homo sapiens), O75884; recombinant RBBP9; inhibition, % at 7.94 µM; actives 0.2% (n = 220,000); AID 1515, 2009;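 active = inhibition above the campaign mean of all tested compounds plus 3 SD, cut at about 14% in these data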
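System: RBBP9 protein | Quantity: 2.5 µM RBBP9 dispensing solution, before mixing | Reagent: FP-Rh probe, 375 nM dispensing solution | Timing: Enzyme-compound preincubation 30 min, then probe labeling 45 min, 25 °C | Measured by: Fluorescence polarization | Read-out: % inhibition | Replication: One well per compound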
WT yeast gro inh = growth inhibition of WT strain, primary screen, mitochondrial fusion inhibitor project, WT and mutant strains, chemical genetic; mitochondrial fusion phenotypic screen; inhibition, % at 10 µM; actives 2.1% (n = 190,000); AID 1362, 2008; in the data active = inhibition above about 58%; tested in S. cerevisiae
ROMK mod = ROMK potassium channel modulators, primary screen, cell-based, thallium flux, MLSMR library; ATP-sensitive inward rectifier potassium channel 1 (Homo sapiens), P48048; Tet-inducible ROMK, thallium flux fluorescence; actives lie on both sides; B-score at 10 µM; actives 2% (n = 130,000); AID 1918, 2009;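 active = signal ratio slope over the read window, or its plate-corrected B-score, at least 3 SD from the plate mean, either direction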;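 note: B-score of the F/F0 ratio slope over 7 to 12 s after thallium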
Target sequence (P48048 whole entry, looked up): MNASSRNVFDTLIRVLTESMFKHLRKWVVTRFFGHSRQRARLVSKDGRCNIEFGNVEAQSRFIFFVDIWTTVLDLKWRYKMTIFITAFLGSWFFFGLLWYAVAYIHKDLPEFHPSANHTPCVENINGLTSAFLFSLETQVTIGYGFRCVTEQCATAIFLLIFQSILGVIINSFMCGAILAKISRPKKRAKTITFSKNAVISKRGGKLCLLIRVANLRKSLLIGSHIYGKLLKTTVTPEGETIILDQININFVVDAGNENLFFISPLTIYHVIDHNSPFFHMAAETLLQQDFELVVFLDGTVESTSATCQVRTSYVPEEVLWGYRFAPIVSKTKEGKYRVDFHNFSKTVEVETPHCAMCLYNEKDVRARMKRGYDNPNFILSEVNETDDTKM
Large screens that a line does not name were inactive; [ ] = remark or other dose. Rows were chosen to be rich in hits. Some 5.8% of all compounds tested hit in one or more screens of this group.

CCN=C(Nc1ccc2c(c1)OCO2)SC1CC(=O)N(c2ccccc2F)C1=O (centres undefined)	NCF1 inh 42 (no result: KCC2 mod, ROMK mod)
C/C(=N\N=C(/N)SC1CC(=O)N(c2cccc(Cl)c2)C1=O)c1cccs1 (centres undefined)	WT yeast gro inh 94
c1ccc2[nH]c(CSc3nnc(-c4ccncc4)o3)nc2c1	none
CCOc1ccc(C(=O)NCC(=O)OCC(=O)Nc2ccc(C)c(S(=O)(=O)N(C)C)c2)cc1	none
COC(=O)CNC(c1ccccc1)c1cc(C)ccc1NC(=O)c1cccc(Cl)c1 (centres undefined)	WT yeast gro inh 71
Cn1ccnc1C(=O)c1cccc([N+](=O)[O-])c1	14-3-3 Bad inh 91 (no result: ROMK mod)
O=C(Nc1ccc(N2C(=O)C3C4C=CC(C4)C3C2=O)cc1Cl)c1cccs1 (centres undefined)	none
Cc1ccc(S(=O)(=O)N2CCCCC2)cc1NC(=O)COC(=O)Cc1ccc(Cl)cc1	none
COc1ccc(N(CCC(=O)O)S(=O)(=O)c2ccc(C)cc2C)cc1	none
O=C(c1ccccc1F)N(Cc1nc2ccccc2c(=O)[nH]1)C1CCCC1	none (no result: KCC2 mod)
CCOC(=O)N1CCN(S(=O)(=O)c2ccc(C(=O)Nc3ccc4c(c3)C(=O)NC4=O)cc2)CC1	none
C=CCNc1nc(-c2ccc(OC)cc2OC)cs1	14-3-3 Bad inh 76 (no result: ROMK mod)
COc1cc(/C=N/NC(=O)c2cccnc2)ccc1OC(=O)c1ccc([N+](=O)[O-])cc1	none
O=C1CSC(c2cccs2)N1c1ccccc1 (centres undefined)	none (no result: ROMK mod)
Cc1cc(C(=O)N/N=C/c2cc(N=Nc3ccccc3)ccc2O)n[nH]1	NCF1 inh 35 (no result: ROMK mod)
CCCOC(=O)c1cccc(Nc2nc(-c3cccnc3)nc3ccccc23)c1	none
CCN(CC)c1ccc(C(=O)N/N=C(\C)c2cccnc2)cc1	none
Cc1ccc2nc3c(c(C(=O)OCC(=O)NC4CCS(=O)(=O)C4)c2c1)CCCC3 (centres undefined)	none
Cc1cc(-c2nnc(CCC(=O)N(C)C(C)c3cccs3)o2)no1 (centres undefined)	none (no result: WT yeast gro inh, ROMK mod)
CCOC1=NS(=O)(=O)c2ccccc21	none (no result: ROMK mod)
COc1ccc(-c2n[nH]c(C(F)(F)F)c2-c2cc3ccccc3o2)c(O)c1	WT yeast gro inh 94 (no result: ROMK mod)
COc1cccc(NC(=S)NNC(=O)c2ccccc2OC(F)F)c1	none (no result: ROMK mod)
Cc1cc(C)nc(NC2=NCC(=O)N2c2ccc3c(c2)OCCO3)n1	WT yeast gro inh 95
Cc1ccc2nc(NC(=O)C3CCCN(S(=O)(=O)c4cccc5nsnc45)C3)sc2c1 (centres undefined)	WT yeast gro inh 65
CCCCN=Cc1c(C)[nH]n(-c2ccccc2)c1=S	none
Cc1cccc(-n2ncc3c(NCc4ccccc4)ncnc32)c1	none (no result: ROMK mod)
N#Cc1cnn(-c2cccc(Cl)c2)c1-n1cccc1	none (no result: WT yeast gro inh, ROMK mod)
COc1cccc(NC(=S)N2CCn3c(nc4ccccc43)C2)c1	none (no result: ROMK mod)
CCOc1ccccc1C(=O)Nc1ccccc1-c1ccccc1	WT yeast gro inh 75
CN1N=C(C(=O)Nc2ccc3c(c2)CCC3)CCC1=O	none
CCOc1ccc(CSCCNC(=S)Nc2ccccc2)cc1	WT yeast gro inh 71.1 (no result: ROMK mod)
Cc1cccc(-n2cc(CN3CCN(Cc4nccn4C)CC3)c(-c3cccc(F)c3)n2)c1	WT yeast gro inh 86.1 (no result: KCC2 mod)
CCCOC(=O)CN1C(=O)c2ccccc2C1=O	WT yeast gro inh 79 (no result: KCC2 mod)
C/C(CCC(C)C)=N\NC(=O)COc1ccccc1-c1ccccc1	none
COc1ccc(N=Cc2[nH]c3ccccc3c2O)cc1	none
Clc1ccc(-c2cc3ccccc3nc2N2CCCC2)cc1	WT yeast gro inh 69.5 (no result: KCC2 mod, ROMK mod)
